# Screens (PubChem BioAssay)
# Rows were chosen to be rich in hits. Some 2.6% of all compounds tested hit in one or more screens of this group.
# PolyA inhibitor: polyadenylation inhibitors in yeast reporter cells, primary screen, luminescence, S. cerevisiae | S. cerevisiae SKY197-pL101 polyadenylation reporter, beta-gal luminescence; efflux-impaired pdr1/pdr3 knockout yeast; score 100 = 6 SD above DMSO | activity score, % at 12 µM | 0.02% of 300,000 active | AID 1875, 2009;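 active means lowest replicate activity score at least 50, where 100 means six control SD above control mean; inconclusive means lowest score under 50 but half or more replicates reach 50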;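 further: yeast exposed to compound for 9 h at 30 °C; higher score means more reporter readthrough which indicates perturbed polyadenylation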
# procasp7 counter: procaspase-7 activators, primary screen, counter-screen for procaspase-3 activator project, biochemical, absorbance, HTS, human; recombinant procaspase-7, Ac-DEVD-pNA absorbance 405 nm; D23A/D198A/D206A triple mutant, cannot self-cleave; scale: DMSO 0, 5 µM enzyme 100; 0.093% of 330,000 active; AID 463210, 2010; Caspase-7 (Homo sapiens), P55210; activation, % at 8.5 µM;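 active means percent activation above the screen-wide mean plus 3 SD, cut at about 25% in these data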
#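 Assay system: Uncleavable procaspase-7 mutant enzyme | Input: 2 µM procaspase-7 mutant as dispensed | Timing: 1 h compound preincubation, 2 h substrate cleavage, 25 °C | Repeats: One well per compound | Control set: DMSO wells as 0%, DMSO with 5 µM added PC-7 as 100% | Technique: Epi-absorbance of released pNA at 405 nm, two timepoints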
# procasp3 activ: activators of human procaspase-3 D3A mutant, primary screen, biochemical, absorbance, PC-3 D3A mutant, single concentration | recombinant procaspase-3 D3A, Ac-DEVD-pNA absorbance 405 nm | AID 463141, 2010 | 0.11% of 330,000 active | activation, % at 8.5 µM;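 active means activation above the mean of all tested compounds plus 3 SD, cut at about 21% in these data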
#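 Test system: Procaspase-3 D3A mutant; medium: Zinc-free HEPES/NaCl buffer with 0.01% Triton X-100 at pH 7.4; reagent: DEVD-pNA substrate; doses: one concentration, 8.5 µM nominal, 0.8% DMSO; times: 1 h preincubation plus 2 h reaction at 25 °C; signal: Epi-absorbance at 405 nm of released p-nitroaniline, 0 and 120 min; replicates: singlicate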
# AHR activator: AHR activators, primary screen, cell-based, luminescence, luciferase reporter, human. 2.5% of 320,000 active. AID 2796, 2010. AHR-responsive luciferase reporter cells. activation, % at 5 µM; in the data active means activation above about 47%
# Target sequence (P35869 whole entry, looked up): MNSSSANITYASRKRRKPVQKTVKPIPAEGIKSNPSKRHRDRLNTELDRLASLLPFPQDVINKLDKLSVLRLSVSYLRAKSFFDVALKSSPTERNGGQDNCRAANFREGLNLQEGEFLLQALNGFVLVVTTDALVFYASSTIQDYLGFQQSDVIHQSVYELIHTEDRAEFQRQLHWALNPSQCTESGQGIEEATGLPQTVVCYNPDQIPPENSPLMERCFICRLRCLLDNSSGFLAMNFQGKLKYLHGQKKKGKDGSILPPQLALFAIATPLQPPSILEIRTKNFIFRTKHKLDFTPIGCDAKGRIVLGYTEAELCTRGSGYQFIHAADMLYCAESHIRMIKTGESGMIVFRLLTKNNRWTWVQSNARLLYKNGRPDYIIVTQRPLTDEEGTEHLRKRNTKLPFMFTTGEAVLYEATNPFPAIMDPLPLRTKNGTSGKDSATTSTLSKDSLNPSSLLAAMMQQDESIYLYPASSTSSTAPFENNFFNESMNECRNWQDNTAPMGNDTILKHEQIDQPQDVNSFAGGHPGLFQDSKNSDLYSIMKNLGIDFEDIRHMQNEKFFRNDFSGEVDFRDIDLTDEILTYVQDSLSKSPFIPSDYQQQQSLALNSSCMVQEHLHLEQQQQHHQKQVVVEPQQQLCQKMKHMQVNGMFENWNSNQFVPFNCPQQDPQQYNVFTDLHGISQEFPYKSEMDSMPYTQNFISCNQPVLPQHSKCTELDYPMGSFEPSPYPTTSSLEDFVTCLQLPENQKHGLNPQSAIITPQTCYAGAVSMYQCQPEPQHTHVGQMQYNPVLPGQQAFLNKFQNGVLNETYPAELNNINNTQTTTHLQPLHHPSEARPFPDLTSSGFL
# A number is an active result; – = inactive; ? = inconclusive; · = not tested or not shown.
SMILES,PolyA inhibitor,procasp7 counter,procasp3 activ,AHR activator
Cc1cc(C)c(C)c(S(=O)(=O)N2CCC(C(=O)N3CC(C)CC(C)C3)CC2)c1C (stereo not given),–,–,–,–
c1ccc(-c2ccc(C(c3ccccc3)n3ccnc3)cc2)cc1 (stereo not given),–,–,–,48.3
COc1cc(/C=N/NC(N)=S)cc(Br)c1OCc1ccccc1F,–,–,–,53.9
O=c1cc(-c2ccccc2)c2cc(Cl)ccc2[nH]1,–,–,–,–
Cc1ccc2nc(NCCc3ccccc3)c3nncn3c2c1,–,·,·,·
Cc1ccc(NC(=O)Cc2nc(CN(C)CC(=O)Nc3ccc(C)cc3)cs2)cc1,·,–,–,–
O=C(COc1ccccc1)Nc1cccc(-c2nc3ccccc3[nH]2)c1,–,–,–,79.2
CC1O[C@@H]2O[C@](O[C@H](C)CC[C@@H](C)O)(c3ccccc3)O[C@@H]2C[C@H]1O (stereo not given in full),–,–,–,–
O=C(CSc1nc2ccccc2c(=O)n1CCCO)NCc1ccccc1,–,–,–,–
COc1cccc(/C=N/NC(=O)CCn2c3ccccc3c3ccccc32)c1,–,–,–,73
Cc1ccc(C(=O)N/N=C\c2ccncc2)s1,–,–,–,55
O=C(O)c1csc(-c2ccccc2)n1,–,–,–,–
O=C(NCc1ccc(Cl)cc1)C1CCN(c2cnccn2)CC1,–,–,–,–
C=CCNCc1ccc(C(=O)NCCCCCCC)cc1[N+](=O)[O-],–,–,–,–
CNC(=S)N(CCc1c(C)[nH]c2ccc(C)cc12)Cc1cccnc1,–,–,–,–
Brc1ccc(N=NNc2ccccc2)cc1,–,–,–,57.6
CC(C)C(=O)Nc1cccc(-c2csc(-c3ccccc3)n2)c1,–,–,–,68.1
COc1ccc(OC)c(NC(=O)c2cnc3n(c2=O)CCS3)c1,–,–,–,50.4
O=c1cc(-c2ccccc2)nc(/C=C/c2ccccc2)[nH]1,–,–,–,–
Cc1ccc(CN(CC(=O)NCCc2ccccc2)C(=O)c2csnn2)cc1,–,–,–,–
COc1cc(SC)ccc1C(=O)Nc1nccs1,–,–,–,52.4
Cc1nc2nc(C)c(NS(=O)(=O)c3ccc(Cl)s3)c(=O)n2[nH]1,–,–,–,–
Cc1cc(C(=O)N/N=C/c2cc(Br)c(Br)o2)n[nH]1,–,–,–,–
COC(=O)c1sccc1NC(=O)c1ccc(C)s1,–,–,–,50.3
COCCn1c(C)cc(/C=C2/SC(=O)N(C(C)C(=O)OC)C2=O)c1C (stereo not given),–,–,–,–
SMILES,PolyA inhibitor,procasp7 counter,procasp3 activ,AHR activator
Cc1cc(SCC(=O)NC2CCCC2)nc2ccccc12,–,–,–,–
CCOC(=O)c1ccc(-c2c(-c3ccccc3OC)sc3cc4c(cc23)OCO4)cc1F,·,–,–,48.5
O=C(CSc1ccccc1F)NCC(c1cccs1)N1CCOCC1 (stereo not given),·,–,–,–
CC(C)(C)c1ccc(-c2n[nH]c(=S)n2/N=C/c2ccncc2)cc1,–,–,–,74.5
COC(=O)N/N=C\c1cc2c(cc1Br)OCO2,–,–,–,–
O=C(Nc1cccc(C(F)(F)F)c1)Oc1ccc(Cl)c2cccnc12,–,–,–,49.3
Cc1cc(C)n(-c2nc(-c3ccccc3)cs2)n1,–,–,–,–
O=C(Nc1cccc(NC(=O)c2ccc(Cl)cc2Cl)c1)c1cccnc1,–,–,–,–
O=C(c1ccc2c(c1)OCO2)N1CCN(S(=O)(=O)c2ccc(Br)cc2Cl)CC1,·,–,–,–
CN1C(=O)/C(=C2\SC(N)=NC2=O)c2ccccc21,–,–,–,73
CCn1c(O)c(N=NC(=O)CNc2ccc(C)cc2)c2ccccc21,–,–,–,67
CCOc1ccccc1NC(=O)c1cccc2ccccc12,–,–,–,74
COc1ccc(CNC(=O)C2CCC(CNS(=O)(=O)c3cccs3)CC2)cc1 (stereo not given),–,–,–,–
Nc1c(C(=O)Nc2ccc3c(c2)OCCO3)nnn1Cc1ccc(Br)cc1,–,–,–,51
N#Cc1nc(COc2cccc(Cl)c2)oc1NCc1ccco1,–,–,–,63
O=C(c1cc(S(=O)(=O)N2CCOCC2)ccc1Cl)N1CCCCC1CO (stereo not given),·,–,–,–
CS(=O)(=O)N(CC(=O)Nc1ccc(Br)cc1F)C1CCCCC1,–,–,–,55.5
